Source: ChEMBL document CHEMBL4390663, “Cationic biaryl 1,2,3-triazolyl peptidomimetic amphiphiles: synthesis, antibacterial evaluation and preliminary mechanism of action studies” (Eur J Med Chem, 2019)

Columns and labels:
Staphylococcus aureus [1] = experiment: Antimicrobial activity against Staphylococcus aureus ATCC 43300 incubated for 18 hrs by CLSI method; assay type: functional; details: ATCC 43300, 18 h
Klebsiella pneumoniae = experiment: Antibacterial activity against Klebsiella pneumoniae 700603 incubated for 18 hrs by CLSI method; assay type: functional; details: Klebsiella pneumoniae, 700603, 18 h
Method in brief: (§1)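 Screen run by CO-ADD: mid-log cultures in cation-adjusted MHB, 5 × 10^5 CFU/mL, compounds at up to 32 μg/mL in 1:2 serial dilutions (8 steps), final DMSO ≤0.5%, duplicate. 37 °C for 18 h without shaking; OD600 read against media-only and untreated-bacteria references. MIC = lowest concentration giving ≥80% inhibition; colistin standard.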

[2] = Haemolytic activity in sheep erythrocytes at 50 ug/ml incubated for 2 hrs under shaking condition relative to control; assay type: ADME, cell-based, Ovis aries, Erythrocyte; details: read-out: Activity
Method in brief: (§2)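 Compounds in PBS mixed with washed sheep erythrocytes (2% final) at 5 or 50 μg/mL, rocked 2 h at 37 °C, centrifuged; supernatant absorbance at 540 nm. PBS-only value subtracted, then expressed relative to water lysis (100%). Triplicate, means reported.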

Clostridioides difficile [3] = experiment: Antibacterial activity against Clostridium difficile ATCC 700057 incubated for 48 hrs by CLSI method; assay type: functional; details: ATCC 700057, 48 h
Method in brief: (§3)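 Broth microdilution per CLSI anaerobe method in pre-reduced (2-4 h) Brucella broth with haemin and vitamin K, 35 °C anaerobically for 48 h. Compounds from 5 mg/mL DMSO stocks, twofold dilutions in water mixed with double-strength broth; final 0.25–128 μg/mL. […] Triplicate; modal MIC read visually as lowest concentration inhibiting growth.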

Escherichia coli = experiment: Antibacterial activity against Escherichia coli ATCC 25922 incubated for 18 hrs by CLSI method; assay type: functional; details: ATCC 25922, 18 h; method in brief: as §1
Enterococcus faecalis = experiment: Antibacterial activity against Enterococcus faecalis ATCC 29212 incubated for 24 hrs by CLSI method; assay type: functional; details: ATCC 29212, 24 h
Staphylococcus aureus [4] = experiment: Antimicrobial activity against Staphylococcus aureus ATCC 29213 incubated for 24 hrs by CLSI method; assay type: functional; details: ATCC 29213, 24 h
Method in brief: (§4)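 Broth microdilution per CLSI aerobic guidance in Mueller Hinton broth, ambient air, 35 °C for 24 h. DMSO stocks were diluted in water, then serially diluted with double-strength broth inoculum added, for final 0.25–128 μg/mL. […] MIC was read visually as the lowest concentration inhibiting growth; the modal value of triplicates was recorded.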

Streptococcus pneumoniae = experiment: Antibacterial activity against Streptococcus pneumoniae ATCC 49619 incubated for 24 hrs by CLSI method; assay type: functional; details: ATCC 49619, 24 h
Method in brief: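 CLSI broth microdilution in MHB with 2.5% lysed horse blood, 5% CO2, 35 °C, 24 h. Compounds from 5 mg/mL DMSO stocks diluted in water plus double-strength broth; final 0.25–128 μg/mL. […] Triplicate; modal MIC read visually as lowest growth-inhibiting concentration.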

Staphylococcus aureus [5] = experiment: Antibacterial activity against methicillin-resistant Staphylococcus aureus NCTC 10442 incubated for 24 hrs by CLSI method; assay type: functional; details: NCTC 10442, 24 h; method in brief: as §4
Pseudomonas aeruginosa = experiment: Antimicrobial activity against Pseudomonas aeruginosa ATCC 27853 incubated for 18 hrs by CLSI method; assay type: functional; details: ATCC 27853, 18 h; method in brief: as §1
[6] = Cytotoxicity against human HEK293 cells assessed as reduction in cell growth incubated for 20 hrs by resazurin dye-based fluorometric assay
Method in brief: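 HEK293 cells, 5000 per well in DMEM + 10% FBS, exposed to compounds (top 32 μg/mL, 1:2 serial dilution ×8, ≤0.5% DMSO, duplicate) for 20 h at 37 °C, 5% CO2. Resazurin added (2.3 μg/mL final), 3 h further; fluorescence ex 560/em 590 nm. CC50 from sigmoidal dose-response fit against log concentration; tamoxifen standard.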

[7] = Haemolytic activity in sheep erythrocytes at 5 ug/ml incubated for 2 hrs under shaking condition relative to control; assay type: ADME, cell-based, Ovis aries, Erythrocyte; details: read-out: Activity; method in brief: as §2
Acinetobacter baumannii = experiment: Antimicrobial activity against Acinetobacter baumannii ATCC 19606 incubated for 18 hrs by CLSI method; assay type: functional; details: ATCC 19606 = CIP 70.34 = JCM 6841, 18 h; method in brief: as §1
Clostridioides difficile [8] = experiment: Antibacterial activity against Clostridium difficile NSW132 RT027 incubated for 48 hrs by CLSI method; assay type: functional; details: NSW132 RT027, 48 h; method in brief: as §3

| Structure (SMILES) | MIC (Staphylococcus aureus [1]) [µg/mL] | MIC (Klebsiella pneumoniae) [µg/mL] | hemolysis at 2 h, 50 ug/ml [2] [%] | MIC (Clostridioides difficile [3]) [µg/mL] | MIC (Escherichia coli) [µg/mL] | MIC (Enterococcus faecalis) [µg/mL] | MIC (Staphylococcus aureus [4]) [µg/mL] | MIC (Streptococcus pneumoniae) [µg/mL] | MIC (Staphylococcus aureus [5]) [µg/mL] | MIC (Pseudomonas aeruginosa) [µg/mL] | CC50 at 20 h [6] [µg/mL] | hemolysis at 2 h, 5 ug/ml [7] [%] | MIC (Acinetobacter baumannii) [µg/mL] | MIC (Clostridioides difficile [8]) [µg/mL] |
| --- | --- | --- | --- | --- | --- | --- | --- | --- | --- | --- | --- | --- | --- | --- |
| CC(C)CCOc1ccccc1-c1ccccc1OCc1cn(C[C@@H](CCCNC(=N)N)NC(=O)OCc2ccccc2)nn1.Cl | 8 | > 32 | 89.1 | 32 | > 32 | 8 | 4 | 16 | 4 | > 32 | > 32 | 0.7 | > 32 | 32 |
| CC(C)CCOc1ccccc1-c1ccccc1OCc1cn(C[C@@H](CCCNC(=N)N)NC(=O)[C@@H](CCCCN)n2cc(C3CCCCC3)nn2)nn1.Cl.Cl | 4 | 32 | – | 32 | 8 | 8 | 4 | 4 | 4 | 8 | 15.3 | – | 8 | 32 |
| CC(C)CCOc1ccc2ccccc2c1-c1c(OCc2cn(C[C@@H](CCCCN)NC(=O)[C@@H](CCCNC(=N)N)n3cc(CCc4ccccc4)nn3)nn2)ccc2ccccc12.Cl.Cl | 4 | > 32 | – | 16 | > 32 | 4 | 4 | 4 | 4 | 32 | > 32 | – | 32 | 16 |
| CC(C)CCOc1ccccc1-c1ccccc1OCc1cn(C[C@@H](CCCNC(=N)N)NC(=O)[C@@H](CCCCN)N=[N+]=[N-])nn1.Cl.Cl | 8 | 32 | – | 64 | 16 | 16 | 16 | 8 | 16 | 32 | > 32 | – | 16 | 32 |
| CC(C)CCOc1ccccc1-c1ccccc1OCc1cn(C[C@@H](CCCCN)NC(=O)[C@@H](CCCNC(=N)N)NC(=O)OCC2c3ccccc3-c3ccccc32)nn1.Cl.Cl | 4 | > 32 | – | 32 | > 32 | 4 | 4 | 4 | 4 | > 32 | > 32 | – | > 32 | 32 |
| CC(C)CCOc1ccccc1-c1ccccc1OCc1cn(C[C@@H](CCCNC(=N)N)NC(=O)[C@@H](CCCCN)n2cc(Cc3ccccc3)nn2)nn1.Cl.Cl | 4 | 32 | – | 64 | 8 | 8 | 4 | 4 | 4 | 16 | 17.8 | – | 16 | 64 |
| CC(C)CCOc1ccccc1-c1ccccc1OCc1cn(C[C@@H](CCCCN)NC(=O)Cc2ccccc2)nn1.Cl | 16 | > 32 | – | 32 | > 32 | 8 | 8 | 8 | 8 | 32 | 14.2 | – | 32 | 32 |
| CC(C)CCOc1ccc2ccccc2c1-c1c(OCc2cn(C[C@@H](CCCCN)NC(=O)Cc3ccccc3)nn2)ccc2ccccc12.Cl | 8 | > 32 | – | 16 | > 32 | 8 | 8 | 32 | 8 | > 32 | 8.6 | – | > 32 | 32 |
| CC(C)CCOc1ccccc1-c1ccccc1OCc1cn(C[C@@H](CCCCN)NC(=O)[C@@H](CCCNC(=N)N)n2cc(Cc3ccccc3)nn2)nn1.Cl.Cl | 4 | 16 | – | 16 | 16 | 16 | 8 | 4 | 8 | 16 | 21.9 | – | 8 | 16 |
| CC(C)CCOc1ccccc1-c1ccccc1OCc1cn(C[C@@H](CCCNC(=N)N)NC(=O)Cc2ccccc2)nn1.Cl | 16 | > 32 | – | 64 | > 32 | 16 | 16 | 16 | 16 | > 32 | 29 | – | > 32 | 16 |
| CC(C)CCOc1ccc2ccccc2c1-c1c(OCc2cn(C[C@@H](CCCNC(=N)N)NC(=O)CCc3ccccc3)nn2)ccc2ccccc12.Cl | 4 | > 32 | – | 16 | > 32 | 8 | 4 | 8 | 4 | > 32 | 15.9 | – | > 32 | 16 |
| CC(C)CCOc1ccccc1-c1ccccc1OCc1cn(C[C@@H](CCCCN)NC(=O)OCc2ccccc2)nn1.Cl | 16 | > 32 | – | 8 | 32 | 16 | 16 | 32 | 16 | 32 | 4.7 | – | 32 | 32 |
| CC(C)CCOc1ccccc1-c1ccccc1OCc1cn(C[C@@H](CCCNC(=N)N)NC(=O)CCc2ccccc2)nn1.Cl | 16 | > 32 | – | 128 | > 32 | 16 | 16 | 32 | 16 | > 32 | > 32 | – | > 32 | 16 |
